Screening results from PubChem.
NPY-Y1 antag – NPY-Y1 (human) receptor antagonism. HEK293-CNG Y1 cells, membrane potential fluorescence; NPY at EC95, then isoproterenol. inhibition, % at 3.6 µM. P25929. 200,000 compounds, 1% hits. AID 1040;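 active = inhibition above the campaign mean inhibition of all tested compounds plus 3 SD, cut at about 20% in these data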;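 also: 0% = DMSO wells given NPY plus isoproterenol and 100% = isoproterenol alone without NPY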
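Assay system: HEK293 Y1/CNG channel cell line; Doses: single compound dose of 3.6 µM, 0.4% DMSO; Timing: dye 3 h, compound 60 min room temperature, stimulation 45 min; Technique: Membrane-potential fluorescent dye readout; Measure: % inhibition of NPY effect.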
NPY Y2 blocker – blocks the human neuropeptide Y Y2 receptor. P49146. NPY-Y2 expressing cells, antagonist mode. inhibition, % at 2.7 µM. 140,000 compounds, 0.99% hits. AID 793; in the data active = inhibition above about 17%;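 also: 0% = vehicle with agonist challenge and 100% = reference antagonist with challenge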
Target sequence (P49146 whole entry, looked up): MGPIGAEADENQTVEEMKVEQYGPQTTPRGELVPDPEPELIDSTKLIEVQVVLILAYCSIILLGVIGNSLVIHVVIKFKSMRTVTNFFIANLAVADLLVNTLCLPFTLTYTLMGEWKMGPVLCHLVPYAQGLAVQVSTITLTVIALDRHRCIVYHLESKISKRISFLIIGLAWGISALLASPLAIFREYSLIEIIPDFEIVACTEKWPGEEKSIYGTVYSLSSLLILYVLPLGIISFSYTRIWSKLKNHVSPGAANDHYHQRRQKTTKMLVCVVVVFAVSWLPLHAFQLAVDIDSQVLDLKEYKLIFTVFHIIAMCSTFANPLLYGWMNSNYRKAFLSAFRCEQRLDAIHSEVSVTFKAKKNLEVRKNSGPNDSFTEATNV
NPY-Y1 PAM-ag – potentiators or agonists of human neuropeptide Y receptor Y1 | activation, % at 3.6 µM | AID 1304 | NPY-Y1 expressing cells, potentiator/agonist activation | 220,000 compounds, 0.37% hits | P25929; in the data active = activation above about 33%, passing the limit was not always enough;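 also: cells stimulated with NPY at EC10 then isoproterenol at EC100; 0% = low agonist plus stimulus and 100% = saturating agonist plus stimulus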
NPY2 pot ag – human NPY-Y2 potentiation or agonism, primary screen; activation, % at 3.6 µM; P49146; cells expressing NPY-Y2, potentiator/agonist read-out; 220,000 compounds, 0.45% hits; in the data active = activation above about 27%;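 also: cells stimulated with NPY near EC25 plus isoproterenol at EC100; 0% = vehicle plus submaximal agonist and 100% = vehicle plus saturating agonist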
* hit, by the source's call; nt = no result shown. A selection: hits, their analogues and other compounds. The true share with any hit is near 1.9%.

SMILES	NPY-Y1 antag	NPY Y2 blocker	NPY-Y1 PAM-ag	NPY2 pot ag
COc1ccc(COCC(O)CN2CCOCC2)cc1OC (centres undefined)	-12.1	-0.9	54.3*	78.5*
O=C(O)CC/C(=N/Nc1ncc(C(F)(F)F)cc1Cl)C(=O)O	-6.2	nt	6.0	0.3
CC1(C)CC(=O)C2=C(C1)NC(=S)C(C#N)C21CCCCC1 (centres undefined)	nt	nt	1.2	-4.6
O=C(Nc1ccccc1N1CCN(C(=O)c2ccccc2)CC1)c1ccc(Cl)cc1	15.9	nt	-36.5	-15.6
Cc1oc(-c2ccc(Cl)cc2)nc1CN1CCC(C(=O)N2CCc3ccccc3C2)CC1	9.9	14.2	-30.1	-19.1
CCCCn1c(-c2nonc2N)nc2ccccc21	1.7	8.6	-31.3	-10.2
Cc1nn(C(C)(C)C)c(OC(=O)c2ccc3c(c2)OCO3)c1Sc1ccccc1	47.7*	29.5*	-33.5	-25.9
Cc1ccccc1NC(=S)N(C)Cc1cccs1	-16.9	-0.8	103.7*	100.8*
Cc1cc(Br)c(OCc2ccc(C(=O)N/N=C3\CC4CC=CC34)cc2)c(Br)c1 (centres undefined)	-3.3	6.9	-17.0	-14.0
C/C(=N\NC(=O)C(=O)Nc1cccc(Cl)c1C)c1ccncc1	0.9	1.2	-6.7	5.5
COc1ccc(OC)c(S(=O)(=O)NCCc2csc(-c3cccnc3)n2)c1	nt	nt	18.5	6.5
CCc1ccc(OCC(O)CNC(C)(C)C)cc1 (centres undefined)	-16.2	4.0	92.7*	96.3*
Cc1[nH]c2ccccc2c1C(=O)CSc1nc2ccccc2c(=O)n1-c1ccccc1F	2.9	nt	0.4	-22.1
CCS(=O)(=O)N1CCC(C(=O)c2ccc(Cl)cc2)CC1	2.1	6.3	-14.9	-20.3
Nc1ccc(-c2cc(-c3ccc(N)cc3)nc(-c3ccccc3)n2)cc1	-8.0	-5.5	46.0*	39.2*
CC(CC(=O)N1CCN(c2ccc(C(F)(F)F)cn2)CC1)n1ccnc1 (centres undefined)	-2.2	nt	-12.4	8.2
Cc1cc(C)c2c(CC(=O)O)coc2c1	23.8*	12.4	-45.3	-46.3
Cc1ccc(CN(C)C(=O)c2cc(COc3ccc(F)cc3Cl)on2)o1	20.2*	nt	-12.6	-18.4
N#Cc1sc2nc(N3CCCCC3)c3c(c2c1N)CCCC3	-1.8	0.9	-22.0	-14.2
CCn1nc([N+](=O)[O-])c(C(C#N)c2nc3ccccc3n2C)c(Cl)c1=O (centres undefined)	0.1	2.9	-6.9	8.5
CC1(C)CC(=O)C=C(C(=O)N2CCCC(C(=O)c3cccc(Cl)c3)C2)O1 (centres undefined)	6.8	nt	-0.4	4.3
CCn1cc(CNCc2c(C(=O)N3CCCCC3)nc3c(C)cccn23)cn1	20.6*	nt	-15.6	-9.7
OC(CNCCC(c1ccccc1)c1ccccc1)COc1ccccc1 (centres undefined)	-8.7	nt	96.0*	89.5*
CCOC(=O)c1c(-c2ccccc2)oc2ccc(O)c(CN3CCCC3)c12	38.8*	22.8*	-42.6	-43.6
COc1cc(C(C(=O)NC2CCCCC2)N(Cc2cccs2)C(=O)Cc2c[nH]c3ccccc23)cc(OC)c1OC (centres undefined)	2.6	9.3	4.9	31.5*
SMILES	NPY-Y1 antag	NPY Y2 blocker	NPY-Y1 PAM-ag	NPY2 pot ag
CC(=O)C1=NN(c2ccc(Cl)cc2)C(c2ccc3c(c2)OCO3)N(C(C)=O)N1C (centres undefined)	nt	nt	-7.5	6.5
Cc1cccc(NC(=S)NCC(c2cccnc2)N(C)C)c1C (centres undefined)	2.9	2.0	-3.2	11.1
Cc1cc(N=Nc2ccccc2)c(NCC(O)C(O)C(O)CO)cc1C (centres undefined)	-16.3	nt	73.2*	56.6*
CC(C)(C)NCC(O)COCc1ccc(Cl)cc1 (centres undefined)	-4.7	0.3	73.1*	67.9*
CCC(C)(C(=O)NC1CCCCC1)N(C(=O)Cc1cccs1)c1ccccc1 (centres undefined)	33.9*	17.2*	-37.4	-7.6
O=C(CN1C(=O)S/C(=C\c2ccc(Cl)cc2)C1=O)NNC(=O)c1ccccc1O	6.4	9.0	-5.7	-10.5
O=C(N/N=C/C1C(c2ccccc2)C1(Cl)Cl)c1cccc(Cl)c1 (centres undefined)	2.0	6.0	-19.2	-4.1
Cc1ccnc(NC(c2ccncc2)c2c(C)[nH]c3ccccc23)c1 (centres undefined)	4.9	2.8	-1.8	-6.0
CC1=[N+](C)c2ccc3ccccc3c2C1(C)C	27.0*	21.8*	-71.0	-32.0
C=CCc1ccccc1OCC(O)CN(C(C)C)C(C)C (centres undefined)	-18.5	5.4	102.7*	96.6*
Nc1ccc(O)c2c1C(=O)c1ccccc1C2=O	-10.5	-6.3	54.4*	56.6*
C(=C\c1ccccc1)/CSc1nnc(-c2ccncc2)n1Cc1ccco1	-0.7	1.3	-19.5	6.4
CN(C(=S)NC(=O)Cc1ccccc1)c1ccccc1	-0.3	nt	0.5	-1.6
CCCc1cc(=O)[nH]c(SCC(=O)Nc2ccc(Br)cc2Br)n1	7.8	nt	-11.9	-10.9
Cc1ccc(-c2nnn(CC(=O)N(Cc3cccs3)C(C(=O)NC(C)(C)C)c3ccc(C)o3)n2)o1 (centres undefined)	35.1*	39.6*	-112.5	-80.5
C=CCOc1ccc2c(c1)c(=O)cc(C(=O)O)n2CC	nt	nt	-6.0	7.1
CCN(CC)Cc1cc2[nH]c3c4ccc(Cl)cc4ncc3c2cc1OC	nt	nt	-17.2	-33.7
COc1ccccc1OCc1nc(C#N)c(N2CCCC2)o1	4.8	nt	-10.5	4.8
O=C(Cn1nc(-c2ccccc2)ccc1=O)Nc1ccc(N2CCN(C(=O)c3ccccc3)CC2)cc1	-12.2	-6.8	32.3	33.0*
Cc1ccc(SCc2[nH]nc3c2C(c2ccco2)C(C#N)=C(N)O3)cc1 (centres undefined)	105.9*	127.2*	-24.9	-15.1
OC(CNCCc1ccccc1)COc1ccc(OCC(O)CNCCc2ccccc2)cc1 (centres undefined)	nt	nt	-6.2	0.7
Cc1ccccc1C(=O)c1c[nH]c(C(=O)N=CN(C)C)c1	3.3	nt	-7.5	-8.9
CC(OC(=O)c1ccc2c(c1)C(=O)N(Cc1ccncc1)C2=O)C(=O)Nc1cccc(Cl)c1Cl (centres undefined)	-10.6	3.9	113.6*	103.0*
C=CCc1cccc2cc(C(=O)Nc3ccccc3C(=O)O)c(=O)oc12	-3.0	nt	27.7	45.2*
CN1C(=O)c2ccc(C(=O)NCc3ccc4c(c3)OCO4)cc2C1=O	7.8	3.5	5.9	-16.8
SMILES	NPY-Y1 antag	NPY Y2 blocker	NPY-Y1 PAM-ag	NPY2 pot ag
Cc1ncoc1C(=O)N1CCCC(C(=O)c2ccc(-c3ccccc3)cc2)C1 (centres undefined)	3.0	nt	17.8	3.0
Cc1ccccc1NC(=S)N(Cc1cccs1)C1CCCCC1	0.6	nt	14.2	3.5
CC(c1ccccc1)N(NC(=O)C(O)(c1ccccc1)c1ccccc1)C(=O)c1ccccc1 (centres undefined)	22.3*	30.6*	3.3	2.6
COC(=O)CNC(c1ccccc1)c1cc(Br)ccc1NC(C)=O (centres undefined)	20.1*	nt	-15.2	-7.6
O=C(COc1ccc(Cl)cc1)N(Cc1ccccc1)c1nc(-c2ccccc2)cs1	-6.7	0.3	10.4	-1.9
CCC(C)(C)NC(=O)C(c1ccc(C)o1)N(Cc1cccs1)C(=O)Cn1nnc2ccccc21 (centres undefined)	70.5*	50.2*	-131.4	-35.7
Cc1ccccc1Cn1c(=N)n(CC(O)c2ccco2)c2ccccc21 (centres undefined)	25.4*	22.8*	-21.3	-7.3
O=S(=O)(c1cccc(F)c1)N1CCN(C(=S)NCc2ccccc2)CC1	-3.1	nt	1.7	13.2
Clc1cccc(-c2nnc(SC/C=C/c3ccccc3)n2Cc2ccco2)c1	26.3*	36.5*	-20.4	-7.0
